Reference: PMC9933479 (ACS Omega, 2023)
Where two headings read alike, the source gives them in different places.

Columns and labels:
Test in all cases: MTT assay, cytotoxicity/growth inhibition
[1] = test system: HCT-116 (colon carcinoma); format: cell-based; settings: Homo sapiens; for inhibition at 20 µM: HCT-116, 48 h, read-out: Cytotoxic Activity (% Growth Inhibition)
Procedure, shortened: (§1)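 Cells were grown in RPMI (A549, HCT-116, PC-3) or DMEM (MCF-7) with 10% FBS at 37 °C and 5% CO2. Seeding per well was […] and PC-3 8 × 10^4 cells. […] MTT 250 μg/mL, 4 h; DMSO; A570; triplicate; mean ± SE.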

MCF-7 (breast carcinoma) = format: cell-based; settings: Homo sapiens; for inhibition at 20 µM: MCF7, 48 h, read-out: Cytotoxic Activity (% Growth Inhibition)
Procedure, shortened: as §1

A549 (lung carcinoma) = format: cell-based, human; settings: for inhibition at 20 µM: A549, 48 h
Procedure, shortened: as §1

[2] = test system: PC-3 (prostate carcinoma); format: cell-based; settings: Homo sapiens; for inhibition at 20 µM: 48 h, read-out: Cytotoxic Activity (% Growth Inhibition)
Procedure, shortened: as §1

[3] = Homo sapiens, read-out: Cytotoxic Activity (% Growth Inhibition), A549, 20 μM concentration, MTT, 48 h

COc1cc(C(=O)OCC2=CCC3[C@]4(C)COC(c5ccccc5)O[C@@H]4CC[C@@]3(C)[C@@H]2/C=C/C2=CCOC2=O)cc(OC)c1OC (stereo partly drawn) [Compound 8k, ((4aR,6aR,7S,10bR)-6a,10b-Dimethyl-7-((E)-2-(2-oxo-2,5-dihydrofuran-3-yl)vinyl)-3-phenyl-4a,5,6,6a,7,10,10a,10b-octahydro-1H-naphtho[2,1-d][1,3]dioxin-8-yl)methyl 3,4,5-Trimethoxybenzoate]
inhibition at 20 µM [1]: 50 ± 0.62%
inhibition at 20 µM (MCF-7 (breast carcinoma)): 46 ± 0.77%
inhibition at 20 µM (A549 (lung carcinoma); [3]): 20.4 ± 0.73%
inhibition at 20 µM [2]: 5.6 ± 0.59%

COc1ccc(C(=O)OCC2=CCC3[C@]4(C)COC(c5ccccc5)O[C@@H]4CC[C@@]3(C)[C@@H]2/C=C/C2=CCOC2=O)cc1Cl (stereo partly drawn) [Compound 8l, ((4aR,6aR,7S,10bR)-6a,10b-Dimethyl-7-((E)-2-(2-oxo-2,5-dihydrofuran-3-yl)vinyl)-3-phenyl-4a,5,6,6a,7,10,10a,10b-octahydro-1H-naphtho[2,1-d][1,3]dioxin-8-yl)methyl 3-Chloro-4-methoxybenzoate]
inhibition at 20 µM [1]: 36.2 ± 0.8%
inhibition at 20 µM (MCF-7 (breast carcinoma)): 51 ± 0.5%
Cytotoxic Activity (% Growth Inhibition) (A549 (lung carcinoma); A549, 20 μM concentration, MTT, 48 h, 20 µM): 61.6 ± 0.83%
inhibition at 20 µM (A549 (lung carcinoma); [3]): < 60%
inhibition at 20 µM [2]: 62 ± 0.97%

C[C@@]12COC(c3ccccc3)O[C@@H]1CC[C@]1(C)C2CC=C(COC(=O)c2ccccc2C(F)(F)F)[C@H]1/C=C/C1=CCOC1=O (stereo partly drawn) [Compound 8n, ((4aR,6aR,7S,10bR)-6a,10b-Dimethyl-7-((E)-2-(2-oxo-2,5-dihydrofuran-3-yl)vinyl)-3-phenyl-4a,5,6,6a,7,10,10a,10b-octahydro-1H-naphtho[2,1-d][1,3]dioxin-8-yl)methyl 2-(Trifluoromethyl)benzoate]
inhibition at 20 µM [1]: 31.3 ± 0.89%
inhibition at 20 µM (MCF-7 (breast carcinoma)): 55 ± 0.69%
inhibition at 20 µM (A549 (lung carcinoma); [3]): 18 ± 1.4%
inhibition at 20 µM [2]: 55 ± 0.56%

C[C@@]12COC(c3ccccc3)O[C@@H]1CC[C@]1(C)C2CC=C(COC(=O)Cc2ccccc2)[C@H]1/C=C/C1=CCOC1=O (stereo partly drawn) [Compound 8o, ((4aR,6aR,7S,10bR)-6a,10b-Dimethyl-7-((E)-2-(2-oxo-2,5-dihydrofuran-3-yl)vinyl)-3-phenyl-4a,5,6,6a,7,10,10a,10b-octahydro-1H-naphtho[2,1-d][1,3]dioxin-8-yl)methyl 2-Phenylacetate]
inhibition at 20 µM [1]: 24.97 ± 0.16%
inhibition at 20 µM (MCF-7 (breast carcinoma)): 32.09 ± 0.08%
inhibition at 20 µM (A549 (lung carcinoma); Homo sapiens, read-out: Cytotoxic Activity (% Growth Inhibition)): 20.13 ± 0.02%
inhibition at 20 µM [2]: 0%

C[C@@]12COC(c3ccccc3)O[C@@H]1CC[C@]1(C)C2CC=C(COC(=O)Cc2ccc(F)cc2)[C@H]1/C=C/C1=CCOC1=O (stereo partly drawn) [Compound 8p, ((4aR,6aR,7S,10bR)-6a,10b-Dimethyl-7-((E)-2-(2-oxo-2,5-dihydrofuran-3-yl)vinyl)-3-phenyl-4a,5,6,6a,7,10,10a,10b-octahydro-1H-naphtho[2,1-d][1,3]dioxin-8-yl)methyl 2-(4-Fluorophenyl)acetate]
IC50 ([1]; HCT-116): > 20 µM
inhibition at 20 µM [1]: 20.6 ± 0.95%
IC50 (MCF-7 (breast carcinoma); MCF7): > 20 µM
inhibition at 20 µM (MCF-7 (breast carcinoma)): 0%
IC50 (A549 (lung carcinoma); Homo sapiens, A549): > 20 µM
inhibition at 20 µM (A549 (lung carcinoma); [3]): 17 ± 1.7%
IC50 [2]: 8 µM
inhibition at 20 µM [2]: 77 ± 0.86%

C[C@@]12COC(c3ccccc3)O[C@@H]1CC[C@]1(C)C2CC=C(COC(=O)Cc2ccc(Cl)cc2)[C@H]1/C=C/C1=CCOC1=O (stereo partly drawn) [Compound 8q, ((4aR,6aR,7S,10bR)-6a,10b-Dimethyl-7-((E)-2-(2-oxo-2,5-dihydrofuran-3-yl)vinyl)-3-phenyl-4a,5,6,6a,7,10,10a,10b-octahydro-1H-naphtho[2,1-d][1,3]dioxin-8-yl)methyl 2-(4-Chlorophenyl)acetate]
inhibition at 20 µM [1]: 36.1 ± 0.96%
inhibition at 20 µM (MCF-7 (breast carcinoma)): 46 ± 0.72%
inhibition at 20 µM (A549 (lung carcinoma); [3]): 11 ± 1%
inhibition at 20 µM [2]: 39 ± 0.82%
